# Hits are enriched below; roughly 1.9% of the tested compounds scored in any of these assays.
# M5 PAM = CHRM5 positive allosteric modulation | activation, % at 3 µM | CHO-K1 hM5, Fluo-8 calcium, ACh EC20 PAM; 0% = ACh EC20, 100% = ACh EC100 | 360,000 compounds, 0.3% hits | AID 624038;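 active means activation above the run cutoff, the mean activation of all test compounds plus 3 SD, cut at about 18% in these data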
# Target sequence (P08912 whole entry, looked up): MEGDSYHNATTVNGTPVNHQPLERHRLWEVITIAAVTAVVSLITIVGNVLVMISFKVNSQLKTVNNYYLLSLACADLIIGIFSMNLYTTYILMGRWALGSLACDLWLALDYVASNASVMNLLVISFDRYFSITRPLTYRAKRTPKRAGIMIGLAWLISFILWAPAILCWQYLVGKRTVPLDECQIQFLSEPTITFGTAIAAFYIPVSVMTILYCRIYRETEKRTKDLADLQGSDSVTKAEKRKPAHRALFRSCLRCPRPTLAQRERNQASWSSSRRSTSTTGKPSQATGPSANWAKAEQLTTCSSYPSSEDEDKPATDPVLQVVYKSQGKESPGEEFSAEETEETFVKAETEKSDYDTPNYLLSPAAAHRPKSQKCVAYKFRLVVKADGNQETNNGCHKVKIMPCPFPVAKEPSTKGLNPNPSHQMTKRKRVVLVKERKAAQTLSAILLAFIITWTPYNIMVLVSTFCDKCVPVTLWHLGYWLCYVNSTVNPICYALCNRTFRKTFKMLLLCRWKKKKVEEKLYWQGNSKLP
#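 Measured by: Fluo-8 calcium fluorescence; material: human M5 receptor in CHO-K1 cells; schedule: Post-acetylcholine fluorescence recording 140 s; benchmarks: low control EC20 acetylcholine (0%), high control EC100 acetylcholine (100%); read-out: Max/basal fluorescence ratio as % of EC20–EC100 ACh window; compound: single dose, 3 µM nominal final test concentration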
# M5 antag = antagonists of human muscarinic M5 receptor (CHRM5) | P08912 | CHO-hM5 cells, Fluo-8 calcium fluorescence, ACh EC80 | 360,000 compounds, 0.59% hits | inhibition, % at 3 µM;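 active means inhibition above a per-plate cutoff, the mean of that plate's test compounds plus 3 SD, cut at about 27% in these data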
# CHRM4 PAM = potentiates acetylcholine response at human M4 receptor; P08173; CHO-K1 hM4/Gqi5, Fluo-8 calcium fluorescence, ACh EC20; 0% = ACh EC20, 100% = maximal ACh; activation, % at 3 µM; 360,000 compounds, 0.4% hits; AID 624126;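 active means activation above its plate's cutoff, the mean activation of sample wells plus 3 SD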
# CHRM4 antagonist = CHRM4 antagonism in calcium assay; P08173; CHO-hM4 cells, ACh EC80, Fluo-8 calcium fluorescence; inhibition, % at 3 µM; 360,000 compounds, 0.73% hits;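 active means inhibition above its plate's cutoff, the mean inhibition of sample wells plus 3 SD, cut at about 27% in these data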
# M5 ag = agonists of human muscarinic M5 receptor (CHRM5). P08912. CHO-K1 hM5 cells, Fluo-8 calcium fluorescence; 0% DMSO wells, 100% maximal acetylcholine response. activation, % at 3 µM. 360,000 compounds, 0.19% hits;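 active means activation above the run's mean over test compounds plus 3 SD, cut at about 23% in these data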;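 further: signal is peak over basal fluorescence ratio across the kinetic read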
# M4 ag = agonists of human muscarinic M4 receptor (CHRM4); CHO-K1 hM4/Gqi5, Fluo-8 calcium fluorescence; vehicle 0%, full acetylcholine response 100%; activation, % at 3 µM; 360,000 compounds, 0.14% hits; AID 624127;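 active means activation above the run mean over all test wells plus 3 SD, cut at about 32% in these data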;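 further: peak over basal fluorescence ratio per well then scaled between controls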
# Hits are given with their value; – = inactive.
SMILES,M5 PAM,M5 antag,CHRM4 PAM,CHRM4 antagonist,M5 ag,M4 ag
Cc1ccc(C(=O)NNc2ncnc3c2cnn3C)cc1,18.6,–,–,–,–,–
COCCn1c(SCC(=O)N2CCC(C)CC2)nc2c([nH]c3ccccc32)c1=O,–,–,–,–,–,–
O=C1c2ccccc2C(=O)N1Cc1ccco1,–,–,–,–,–,–
COC(=O)c1ccc(/C=C/C(=O)OCC(=O)Nc2sccc2C(N)=O)cc1,–,27,–,45,–,–
COc1ccc(C(=O)Nc2ccc(N3CCN(C(=O)C(C)C)CC3)cc2)cc1[N+](=O)[O-],–,–,23,–,–,–
COCCNC(=O)C(c1ccc(C)o1)N(Cc1ccc(F)cc1)C(=O)Cn1nnc2ccccc21 (stereo unspecified),22,–,–,–,–,–
Cc1cc(C(=O)Cn2c(CO)nc3ccccc32)c(C)n1C,–,–,–,–,–,–
CC(C)Cn1c(-c2csc3c2CCCC3)n[nH]c1=S,–,–,–,30,–,–
CN(CC(=O)Nc1cccc2ccccc12)C(=O)c1ccc(F)cc1F,–,–,23,–,–,–
COc1ccc(CCNC(=O)C2CC2)cc1OC,–,–,–,–,–,–
C=CCn1c(O)c(C2=c3ccccc3=NC2=O)c2ccccc21,–,–,–,50,–,–
CCC(C)Sc1cccc(-c2nc3cc(C)ccn3c2NC2CCCCC2)c1 (stereo unspecified),–,–,–,–,–,–
O=[N+]([O-])c1ccccc1N(S(=O)(=O)c1ccccc1)S(=O)(=O)c1ccccc1,–,–,–,–,–,–
O=C(CSc1n[nH]c(=O)n1C1CC1)Nc1cc(Cl)ccc1Oc1ccccc1,–,30,–,47,–,–
O=C(CO/N=C1\CCCc2nonc21)Nc1ccccc1Cl,–,–,–,26.8,–,–
Cc1ccc(S(=O)(=O)N2CCC(C(N)=O)CC2)cc1C(=O)NC1CCCCC1,–,–,21,–,–,–
Cc1nn(CC(=O)NCc2cccc(F)c2)c(=O)c2cccn12,–,29,–,–,–,–
Fc1cccc(F)c1-n1c(CN2CCCC2)csc1=S,–,–,–,68,–,–
COC(=O)N1C(=O)[C@@](c2ccc(OC)cc2)(C(C)C)N1C(=O)OC,19.5,–,–,–,–,–
Cc1nnc(SCC(=O)Nc2cccc(S(=O)(=O)N(C)c3ccccc3)c2)s1,–,31,–,–,–,–
OC(c1cccc(OCc2ccccc2)c1)c1nnc(-c2ccccc2)o1 (stereo unspecified),–,28,–,–,–,–
CCOC(=O)[C@]12CCCC=C1N(Cc1ccc(Cl)cc1Cl)C(=O)[C@H](CC(=O)NCc1cccs1)C2,–,–,–,–,–,–
CCCCNc1c(-c2ccc(OC)c(SC3CCCCC3)c2)nc2ccc(C)cn12,–,40,–,78,–,–
CCOC(=O)c1ccc(N2CCN(c3ccccc3F)CC2)c(NC(=O)Nc2ccccc2)c1,–,40,–,36,–,–
CC(C)CCC1CC(CSC(=N)N)OC1=O (stereo unspecified),21,–,–,–,–,–
SMILES,M5 PAM,M5 antag,CHRM4 PAM,CHRM4 antagonist,M5 ag,M4 ag
C[C@H]1COC(=O)[C@@H](Cc2ccc(F)cc2)C/C=C\C[C@@H](CC(=O)N[C@@H](CO)Cc2ccccc2)C(=O)N1,–,–,–,–,–,–
O=C(Nc1cnn(Cc2ccc(Cl)cc2Cl)c1)c1noc2c1CCCC2,–,–,–,–,–,–
O=C(c1ccc(Cl)cc1)N1CCN(c2ccc([N+](=O)[O-])c(NCc3cccnc3)c2)CC1,–,–,26,–,–,–
O=S(=O)(c1cccs1)N1CCN(c2ccnc3cc(Cl)ccc23)CC1,–,–,–,100,–,–
COc1ccc(-c2c(C)oc3c(CN4CCOCC4)c(O)ccc3c2=O)cc1,–,–,–,–,–,–
C=CCN(C(=O)CN1CCCCC1)c1nc(-c2ccccc2)cs1,–,–,–,–,–,–
CCOc1cccc(NC(=O)c2cccc(F)c2)c1,–,–,–,–,–,–
Cc1ccc(NC(=O)Cn2nnc(C(=O)NCc3ccc4c(c3)OCO4)c2N)cc1,18,–,–,–,–,–
CCOC(=O)c1ccc(NC(=O)c2ncn3c2C(=O)N[C@H](C)C3)cc1,–,–,17,–,–,–
COc1ccc(NC(=O)COC(=O)C2CC2)cc1S(=O)(=O)N1CCCCC1,–,–,–,–,–,–
CC(CNC(=O)c1ccccc1Cl)NC(=O)c1ccccc1Cl (stereo unspecified),–,–,–,–,–,–
CCOC(=O)c1ccc(NC(=S)N2CCSC2c2ccc(Cl)cc2)cc1 (stereo unspecified),–,–,–,28,35,61
CC(=O)Nc1ccc2nc(CN3CCN(Cc4ccc(F)cc4)C(CCO)C3)ccc2c1 (stereo unspecified),–,–,–,–,–,–
Cn1nc(C(=O)OCC(=O)c2ccc(Cl)cc2)c2ccccc2c1=O,–,–,16,–,–,–
Cc1ccc(-c2nnc(N3CCCCC3)c3ccccc23)cc1S(=O)(=O)N(C)C,–,–,–,–,–,–
Cc1c(N2C(=O)C3C4C=CC(C4)C3C2=O)c(=O)n(-c2ccccc2)n1C (stereo unspecified),–,–,–,–,–,–
COc1cc(C(=O)Oc2cccc(Nc3ncnc4ccccc34)c2)cc(OC)c1OC,–,29,–,31,–,–
COc1ccc(NC(=O)c2nc(S(=O)(=O)Cc3cccc(C)c3)ncc2Cl)c(OC)c1,–,–,–,–,–,–
O=C(Oc1ccc(Cl)c2cccnc12)c1cccnc1,–,–,–,–,–,–
Cc1c(Cl)cccc1NC(=O)CNC(=O)c1ccc2c(c1)OCCO2,–,–,22,–,–,–
Cc1ccc(Sc2c([N+](=O)[O-])ncn2C)cc1,–,–,–,–,–,–
O=C(NCCc1ccc(Cl)cc1)C1CCCO1 (stereo unspecified),–,61,–,97,–,–
O=C1Nc2cc(C(F)(F)F)ccc2N2CCCCC12 (stereo unspecified),–,–,–,–,–,–
Cc1ccc(S(=O)(=O)N(C)C[C@H]2OCCCC[C@H](C)Oc3ccc(NC(=O)Nc4cccc5ccccc45)cc3C(=O)N([C@@H](C)CO)C[C@H]2C)cc1,–,–,–,–,–,–
Cc1occc1C(=O)Nc1c(F)c(F)c(F)c(F)c1F,18,–,–,–,–,–
c1ccc(-n2ncc3cccnc32)cc1,–,–,–,–,–,–
CC(C)(C)c1ccc(/C=C(\C#N)C(=O)NC2CC2)cc1,–,–,–,–,–,–
COC(=O)[C@]12CCCCC=C1N(Cc1cccc3ccccc13)C(=O)[C@H](CC(=O)NCC13CC4CC(CC(C4)C1)C3)C2,–,–,–,–,–,–
N#CC1(NC(=O)COC(=O)C2=COCCO2)CCCCC1,–,–,–,–,–,112.8
